Data reported in PMC1390681 (Nucleic Acids Research, 2006).

Experiments:
NC•SL3 = assay: NC–RNA inhibition: ligand added to preformed NC•SL3 complex, ESI-FTMS; type: binding, HIV-1; settings: for ligand effect on NC•SL3 complex: 0.35–17.5 µM ligand added to preformed complex
SL2 = assay: Multiplexed binding assay, ternary ligand mixture added to SL2, ESI-FTMS; design: species or system HIV-1; settings: ternary mixture of vancomycin, mitoxantrone and neomycin B; negative control
How it was run: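 SL2 hairpin (HIV-1 NL4-3 sequence), desalted in 100 mM ammonium acetate pH 7.5, heated 95°C 3 min, ice-cooled. Equimolar mix of up to three ligands added stepwise to 0.35 µM final RNA, giving 0.35–17.5 µM total ligand. Incubated 15 min at room temperature. Analysed by 2-propanol-assisted nanospray ESI-FTMS (7 T, negative ion). Species quantified from signal intensities divided by charge state.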

NC•SL4 = assay: NC–RNA inhibition: ligand added to preformed NC•SL4 complex, ESI-FTMS; type: binding, HIV-1; settings: 0.35–17.5 µM ligand added to preformed complex
How it was run: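 NC was expressed in E. coli BL21(DE3)-pLysE and purified non-denaturing, with two Zn2+ confirmed by MS. It was mixed equimolar with refolded hairpin (SL4 stem extended by three base pairs) for 15 min at room temperature, forming a 1:1 complex. Ligand (0.35–17.5 µM) was added to ~3.5 µM complex in 100 mM ammonium acetate pH 7.5, then read by negative-ion ESI-FTMS. IC50 at 0.5 fractional occupancy, from competition-isotherm fit, triplicate.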

NC•SL2 = assay: NC–RNA inhibition: ligand added to preformed NC•SL2 complex, ESI-FTMS; type: binding, HIV-1; settings: 0.35–17.5 µM ligand added to preformed complex

| SMILES | ligand effect on NC•SL3 complex (NC•SL3) | equivalents of ligand bound to NC•SL3 complex (ternary species) (NC•SL3; 5-fold addition of ligand) | binding to SL2 in multiplexed assay (SL2) | ligand effect on NC•SL4 complex (NC•SL4) | ligand effect on NC•SL2 complex (NC•SL2) |
| --- | --- | --- | --- | --- | --- |
| O=C1c2c(O)ccc(O)c2C(=O)c2c(NCCNCCO)ccc(NCCNCCO)c21 [Mitoxantrone, mitoxantrone] | no detectable signs of dissociation | up to three | – | – | – |
| CN[C@H](CC(C)C)C(=O)N[C@H]1C(=O)N[C@@H](CC(N)=O)C(=O)N[C@H]2C(=O)N[C@H]3C(=O)N[C@H](C(=O)N[C@H](C(=O)O)c4cc(O)cc(O)c4-c4cc3ccc4O)[C@H](O)c3ccc(c(Cl)c3)Oc3cc2cc(c3O[C@@H]2O[C@H](CO)[C@@H](O)[C@H](O)[C@H]2O[C@H]2C[C@](C)(N)[C@H](O)[C@H](C)O2)Oc2ccc(cc2Cl)[C@H]1O [vancomycin] | – | – | no binding was observed | – | – |
| CN(C)[C@@H]1C(O)=C(C(N)=O)C(=O)[C@@]2(O)C(O)=C3C(=O)c4c(O)ccc(Cl)c4[C@@](C)(O)[C@H]3C[C@@H]12 [Chlorotetracycline, chlorotetracycline] | No Effect | – | – | No Effect | No Effect |
| Cn1cc(NC(=O)c2cc(NC(=O)c3cc(NC=O)cn3C)cn2C)cc1C(=O)NCCC(=N)N [Distamycin A, distamycin A] | – | – | – | No Effect | No Effect |
